Measurements of several laboratories.
Compare with care: the assays were run in different laboratories. pIC50, pKi: −log10 of the molar value.
Target: D(1A) dopamine receptor (DRD1, Homo sapiens, UniProt P21728)

For CN(CCCCNC(=O)c1cc2ccccc2[nH]1)[C@@H]1Cc2cccc3[nH]c(=O)n(c23)C1, the pKi was < 5.10 (ligand displacement; radioligand).
COc1ccc2c(c1)C(=O)N(CCCN1CCN(c3ccccc3OC)CC1)C2 gave a pKi of 5.21 (cell-free assay; radioligand).
With CCCOc1cc2c(cc1O)[C@@H]1Cc3c(Br)cc(O)c(OCC(F)F)c3CN1CC2 the pIC50 was 5.84 (cAMP; antagonist; TR-FRET).
For O=C1c2ccccc2CCN1CCCCN1CCN(c2ccccn2)CC1, the pKi was 5.78 (cell-free assay; radioligand).
The pKi of CCCCN1CCC(COC(=O)c2ccc(N)c(OCF)c2)CC1 is reported as < 5.00 (cell-free assay; radioligand).
With CCOCc1nc(O)c(-c2nnc(Cc3ccc(Cl)cn3)o2)c(O)c1-c1c(OC)cccc1OC the pIC50 was < 4.52 (ligand displacement; radioligand).
CCCCOc1c(O)cc(Br)c2c1CN1CCc3cc(OCC(F)F)c(O)cc3[C@@H]1C2 gave a pIC50 of 6.50 (cAMP; antagonist; TR-FRET).
The pKi of O=C1c2ccccc2CCN1CCCCN1CCN(c2cccc(Cl)c2Cl)CC1 is reported as 6.29 (cell-free assay; radioligand).
CCCOc1cc2c(cc1O)[C@@H]1Cc3c(Br)cc(O)c(OCC(F)(F)F)c3CN1CC2 has a pIC50 of 6.61 (cAMP; antagonist; TR-FRET).
With C[C@@H]1Cc2ccccc2N1C(=O)NCCCCN(C)[C@@H]1Cc2cccc3[nH]c(=O)n(c23)C1 the pKi was < 5.00 (ligand displacement; radioligand).
